# Screens from PubChem.
# Most compounds without a hit are left out; they make up all but 1.3% or so of the library.
# NR2E3 ag-1: inhibitors of NR2E3-RetCOR corepressor binding, primary screen, NR2E3 agonist project, biochemical, TR-FRET, GST-NR2E3, biotin-RetCOR; Photoreceptor-specific nuclear receptor (Homo sapiens), Q9Y5X4; 1536-well; inhibition of corepressor binding, % at 4.78 µM; 320,000 compounds, 0.12% hits;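 active = percent inhibition above the cutoff of mean plus 3 SD of all tested compounds, set per screening campaign, cut at about 20% in these data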;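 note: 0% = DMSO wells and 100% = biotin wells as full block of FRET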
#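 Test system: GST-NR2E3 and biotin-RetCOR proteins | Quantity: 1.35 nM GST-tagged NR2E3 final | Medium: Tris pH 7.5 | Also added: 7 nM biotin-RetCOR | Dosing: Compound at 4.8 µM, single dose | Timing: 5 h at 4 °C | Detection: Time-resolved FRET | Read-out basis: Percent inhibition | Benchmarks: Biotin wells as high control, 0.6% DMSO wells as low control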
# JMJD2C inh: inhibitors of GASC-1 histone demethylase, primary screen, biochemical, fluorescence, DELFIA europium; GST-JMJD2C(1-420) H3K9me3 demethylation; AID 2099, 2009; inhibition, % at 2.35 µM; 330,000 compounds, 0.069% hits; Lysine-specific demethylase 4C (Homo sapiens), Q9H3R0;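 active = more than half of a compound's replicate wells show inhibition beyond 50%, single wells judged on their own value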;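 note: signal counts dimethyl H3K9 product captured on neutravidin plate; 0% = median of DMSO wells and 100% = 0.3 times that DMSO median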
# NR2E3 ag-2: NR2E3 agonists in two-hybrid cells, primary screen, cell-based, luminescence, CHO-S, Gal4-NCOR/VP16-NR2E3; Photoreceptor-specific nuclear receptor (Homo sapiens), Q9Y5X4; luciferase; inhibition of corepressor binding, % at 3.98 µM; 360,000 compounds, 0.35% hits;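 active = inhibition above the mean of all tested compounds plus 3 SD, cut at about 70% in these data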;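 note: 0% = DMSO with NR2E3 transfected cells and 100% = cells lacking NR2E3 construct; higher means lower luciferase signal from less NR2E3 corepressor binding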
# PGE2 EP2 inh: human EP2 receptor antagonists, primary screen, TR-FRET cAMP, C6 glioma cells | Prostaglandin E2 receptor EP2 subtype (Homo sapiens), P43116 | 260,000 compounds, 0.52% hits | C6 glioma cells expressing human EP2; cells stimulated with saturating PGE2 | inhibition, % at 25 µM;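 active = percent inhibition above 40 after rounding to a whole number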;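 note: rat C6 glioma host cells with rolipram phosphodiesterase inhibitor present; the protocol text gives 20 µM as final concentration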
# Target sequence (P43116 whole entry, looked up): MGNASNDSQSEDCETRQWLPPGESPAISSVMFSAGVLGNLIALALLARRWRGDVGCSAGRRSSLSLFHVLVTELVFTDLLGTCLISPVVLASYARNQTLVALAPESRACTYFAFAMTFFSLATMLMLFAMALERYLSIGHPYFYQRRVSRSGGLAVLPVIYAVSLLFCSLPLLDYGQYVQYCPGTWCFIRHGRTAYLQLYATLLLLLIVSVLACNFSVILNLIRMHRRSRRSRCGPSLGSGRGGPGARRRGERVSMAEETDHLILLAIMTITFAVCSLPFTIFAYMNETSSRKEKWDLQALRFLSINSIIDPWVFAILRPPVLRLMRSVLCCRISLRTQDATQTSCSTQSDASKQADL
# Furin inhibitor: human furin inhibitors, primary screen, biochemical, fluorescence intensity; purified furin, fluorogenic substrate cleavage; inhibition, % at 20 µM or 30 µM; 220,000 compounds, 0.061% hits; in the data active = inhibition above about 25%
# EP2 modulator: EP2 receptor modulators, cAMP readout, primary screen, cell-based, HTRF cAMP, PGE2 stimulation | Prostaglandin E2 receptor EP2 subtype (Homo sapiens), P43116 | EP2-expressing cells, cAMP HTRF FRET, PGE2 co-stimulation | induction, % at 25 µM | 260,000 compounds, 0.83% hits;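 active = compounds whose cAMP rise, as percent of the full-agonist control response, exceeds 60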;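 note: rat C6 glioma line stably carrying human EP2 under a CMV promoter; the protocol text gives 20 µM as final concentration; 100% = response of wells given 1 µM PGE2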
# An asterisk follows results filed as active; . = not tested or not shown; ! = not active in a repeat.
SMILES,NR2E3 ag-1,JMJD2C inh,NR2E3 ag-2,PGE2 EP2 inh,Furin inhibitor,EP2 modulator
COc1ccc(N=c2ssnc2Cl)cc1,-1.8,48.8,-10.4,75.8*,-10.3,-72.4
Cn1c(=O)c2c(nc(N/N=C/c3ccccc3C(=O)O)n2C)n(C)c1=O,.,.,.,44.5*,.,17.4
C[C@@]12C[C@H](O)[C@@H]3[C@H](CCC4=CC(=O)CC[C@]43C)[C@H]1CC[C@H]2c1csc(-c2ccccc2)n1,.,.,.,39.7*,.,35.9
Cc1ccc(-c2nc(NC(=O)c3nn(C)cc3[N+](=O)[O-])sc2C)cc1,-3.3,0.9,4.6,22.2,-10.6,-60.4
CC(C)(C)c1ccc(O)c(CN(Cc2cc(C(C)(C)C)ccc2O)c2ccccc2)c1,.,.,.,55.3*,.,4.7
O=C(Nc1nccs1)c1cccc(-n2cnnn2)c1,.,.,.,5.5,.,-19.6
COc1cc(C=O)ccc1OCCOCCOc1ccc(Cl)cc1,1.1,2.8,-23.5,7.9,-11.7,-20.4
CCN(CC)C1CCCCC1NS(=O)(=O)c1ccc(Cl)cc1 (stereo unspecified),0.4,19.2,-13.8,8.4,-11.3,1.9
COCCn1c(SCC(=O)Nc2cccc3ccccc23)nnc1-c1cc2ccccc2cc1O,.,.,.,7.3,.,-57.0
CC(C)(C)C(=O)c1cn(CC(N)=O)c2ccccc12,.,.,.,8.6,.,-34.8
c1csc(-c2nc3ccccn3c2NC2CCCCC2)c1,-0.2,3.7,-28.1,4.8,-26.7,61.5*
Cc1cc(OCc2ccccc2)ccc1/C(O)=C1/C(=O)C(=O)N(Cc2cccnc2)C1c1ccncc1 (stereo unspecified),8.9,2.6,-72.3,18.2,-13.9,64.5*
COc1ccc(Nc2ncnc3sc(-c4ccccc4)cc23)cc1OC,0.8,54.2*,2.6,9.8,-13.4,-51.6
C=CC[n+]1ccc(/C=C2\C=Cc3cc(C)ccc3N2CC)c2ccccc21,.,.,93.2*,8.1,-34.8,-57.4
Oc1ccc(Cn2c(-c3ccc(O)cc3)nc3ccccc32)cc1,.,.,.,46.6*,.,20.6
COc1ccc(S(=O)(=O)Nc2cccc3c2O[C@H](CN(C)Cc2ccc(-c4ccccc4)cc2)[C@@H](C)CN([C@H](C)CO)C3=O)cc1,.,-3.6,10.1,.,.,.
Cn1c(N2CCC(C(=O)NCc3cccc(F)c3)CC2)nc2ccccc21,.,.,.,4.6,.,-63.5
Cc1cc(C)nc(N2CCCC(C(=O)Nc3ccc(C(F)(F)F)cc3)C2)n1 (stereo unspecified),.,.,.,8.2,.,-22.2
Cc1c(N=C/C=C2/N(C)c3ccccc3C2(C)C)c(=O)n(-c2ccccc2)n1C,2.0,-30.5,-18.9,11.6,26.3*,-10.2
CCc1cc(C(=O)c2cccs2)c(NC(=O)CN2CCOCC2)s1,.,.,.,16.4,.,33.6
CN(c1ccc(C(=O)N2CCOCC2)cc1)S(C)(=O)=O,0.1,-4.0,-7.5,146.3*,-17.6,-8.0
COC(=O)Cn1c2ccc(Cl)cc2c2nc(C)sc21,-0.6,-0.4,2.2,8.9,-21.8,-19.2
CCOc1cc(/C=C/c2nc(O)c([N+](=O)[O-])c(=O)[nH]2)ccc1OCc1ccc(F)cc1,.,.,.,9.7,.,14.2
O=c1[nH]c(=S)[nH]c(-c2ccccc2)c1Cc1c(O)ccc2ccccc12,.,.,.,46.3*,.,4.2
O=C(c1ccco1)N1CCN(c2c(-c3ccccc3)c3cc(Cl)ccc3[nH]c2=O)CC1,0.8,-0.4,-19.3,9.0,-20.9,47.2
SMILES,NR2E3 ag-1,JMJD2C inh,NR2E3 ag-2,PGE2 EP2 inh,Furin inhibitor,EP2 modulator
N#CC1=C(N)NC(SCc2ccc(Br)cc2)=C(C#N)C12CCCCC2,0.7,-7.5,-4.0,.,30.6*,-80.6
CC1(C)CC(=O)c2sc(NC(=O)CC3CCCCC3)nc2C1,.,.,.,14.4,.,-24.5
COc1ccc2cc(C)c3nnc(SCC(=O)N4CCCCC4C)n3c2c1 (stereo unspecified),.,.,.,16.6,.,-60.3
O=C(NCCc1nc(-c2cccnc2)n[nH]1)C12CC3CC(CC(C3)C1)C2,.,.,.,.,.,-56.2
COc1cc(N=c2ssnc2Cl)cc(OC)c1OC,-1.8,-12.5,0.6,129.5*,-5.4,-40.0
Cc1ccc2[nH]c(=O)c(CN(Cc3nnnn3C3CCCCC3)C3CCCCC3)cc2c1,.,.,.,4.8,.,69.1*
Cc1ccc(OCc2nn3c(-c4ccco4)nnc3s2)cc1,2.8,-18.0,-15.5,6.1,-16.6,63.1*
O=[N+]([O-])c1cccc(-c2csc(N/N=C/c3cccc(O)c3)n2)c1,0.2,-5.8,-26.0,99.4*,-17.8,-59.9
COc1ccc(CNc2nc3ccccc3n2C)c(OC)c1,-3.6,6.1,-122.7,6.5,-19.9,-20.9
CCCC(=O)N1CCCC(c2nc3c(nnn3Cc3cc(C)ccc3C)c(=O)[nH]2)C1 (stereo unspecified),.,.,.,15.1,.,63.6*
COC(=O)CCCCC1SCC2NC(=O)NC21 (stereo unspecified),7.0,-23.0,21.2,5.3,-15.4,30.4
C[C@@]12CC[C@@H]3[C@H](CCC4=CC(=O)CC[C@]43C)[C@H]1CC[C@H]2C(=O)COS(=O)(=O)c1ccc(Br)cc1,.,.,.,43.8*,.,17.4
CC(C)[C@@H]1OC(=O)C=CC=CC=CC=CC=CC[C@@H](O)[C@H](C)[C@@H](O)C[C@H](O)C[C@H](O)C[C@H](O)C[C@H](O)C[C@H](O)C[C@H](O)C=C[C@@H]1C,.,.,.,48.6*,.,-6.4
CC(=O)Nc1ccc(NC(=O)c2ncoc2-c2ccc(F)cc2)cc1C,.,.,.,4.3,.,-40.5
O=C(O)c1ccn2c(C(=O)c3ccc(Cl)cc3)c(-c3ccccc3)cc2c1,-1.3,1.8,2.7,6.5,-5.5,76.7*
Cc1cnc(NC(=O)c2nn(C)cc2[N+](=O)[O-])s1,.,-6.5,-33.1,46.2*,-25.7,-36.7
CNC[C@@H]1Oc2c(NC(=O)Nc3ccccc3)cccc2C(=O)N([C@@H](C)CO)C[C@H]1C,.,50.9*,12.6,.,.,.
CCCCC[C@H](O)/C=C/[C@H]1C=CC(=O)[C@@H]1C/C=C\CCCC(=O)O,.,.,.,8.8,-8.5,103.5*
Cc1cc(C(=O)CN2C(=O)c3ccccc3S2(=O)=O)c(C)n1CC1CCCO1 (stereo unspecified),0.9,5.1,23.2,9.6,-21.5,-2.4
CC(=O)Nc1ccc(S(=O)(=O)Nc2cccc3cccnc23)cc1,-2.1,0.5,23.8,.,.,.
CCN(CC)CCN(Cc1cc2cc(C)cc(C)c2[nH]c1=O)C(=S)Nc1ccccc1,.,.,.,15.0,.,10.1
COc1cc2ccc(=O)oc2c(CC=C(C)C)c1OC,4.1,-10.5,-36.6,10.1,-19.8,34.8
CCn1c(SCC(=O)Nc2cc(F)ccc2C)nnc1-c1ccccc1O,4.2,12.2,-17.3,-0.2,32.2*,1.0
Cc1cc(C)c2nc3c(c([C@H](O)[C@@H]4CCCCN4)c2c1)CC/C3=C\c1ccc(Cl)cc1,.,.,.,50.3*,.,13.1
